Screening results as filed in PubChem.
OX1R antag-1: OX1R (human) antagonism | O43613 | OX1R-expressing cells, FRET antagonist read-out | inhibition, % at 6.6 µM | actives 1.8% (n = 330,000); in the data active = inhibition mostly above about 38%, no sharp cut-off; inactive = mostly below about 40%;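 note: 0% = agonist challenge alone and 100% = reference antagonist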
Target sequence (O43613 whole entry, looked up): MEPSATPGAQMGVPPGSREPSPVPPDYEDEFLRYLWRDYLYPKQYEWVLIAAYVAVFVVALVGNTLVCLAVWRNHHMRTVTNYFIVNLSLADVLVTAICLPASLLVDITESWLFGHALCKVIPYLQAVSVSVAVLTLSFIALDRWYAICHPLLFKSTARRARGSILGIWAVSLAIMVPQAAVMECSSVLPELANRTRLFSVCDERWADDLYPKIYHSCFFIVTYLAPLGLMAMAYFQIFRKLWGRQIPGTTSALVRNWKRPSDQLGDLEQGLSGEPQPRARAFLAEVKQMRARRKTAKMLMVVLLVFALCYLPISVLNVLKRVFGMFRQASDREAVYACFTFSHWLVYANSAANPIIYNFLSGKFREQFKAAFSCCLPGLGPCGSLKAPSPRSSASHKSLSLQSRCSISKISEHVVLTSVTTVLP
TAAR1 agonist: agonists of human TAAR1; CHO RD-HGA16 TAAR1, Fluo-8 calcium fluorescence; vehicle wells 0%, saturating PEA agonist 100%; activation, % at 3 µM; actives 0.99% (n = 360,000); AID 624467;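 active = activation above the mean activation of all test compounds in the run plus 3 SD, cut at about 38% in these data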
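test system = CHO RD-HGA16 cells carrying human TAAR1 plus Gα16 | schedule = 17-24 h seeding, 75 min 37 °C dye, 30 min RT | compound dosing = 3 µM single concentration | control set = DMSO and PEA EC100 | replicates = n 1 | signal = Fluo-8 fluorescence, 5 s baseline then 140 s kinetic read | measure = percent activation vs PEA EC100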
CHO parental Ca: counter-screen: ATP calcium response change in parental CHO cells. actives 0.63% (n = 330,000). parental CHO-K1, ATP-induced calcium, Fluo-8 fluorescence. inhibition, % at 5.6 µM;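 active = inhibition above that plate's mean sample inhibition plus 3 SD, cut at about 26% in these data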;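 note: 0% = ATP-challenged DMSO wells and 100% = DMSO wells without ATP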
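Assay system: parental CHO cells; Read-out basis: percent inhibition of ATP-evoked calcium rise, normalized to controls; Benchmarks: ATP and no-ATP DMSO wells; Compound dosing: single nominal dose of 5.6 µM per compound; Signal: Fluo-8 calcium dye fluorescence; Also added: ATP as calcium-mobilizing challenge; Repeats: singlicate.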
TAAR1 antag: antagonists of human TAAR1; CHO RD-HGA16 TAAR1, Fluo-8 calcium fluorescence, antagonist; inhibition, % at 3 µM; actives 1.5% (n = 360,000); AID 624466;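 active = inhibition above a per-plate cutoff, the mean inhibition of test compounds on that plate plus 3 SD, cut at about 49% in these data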;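 note: 0% = DMSO plus EC80 beta-PEA response and 100% = DMSO alone without agonist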
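Test system: RD-HGA16 CHO cells with stable hTAAR1 and Gα16 / Probe or stimulus: EC80 β-phenethylamine stimulus / Times: seeding 17-24 h prior, 75-min 37 °C, 30-min RT dye loading / Detection: Fluo-8 calcium-sensitive fluorescence / Read-out basis: % inhibition scaled between DMSO and EC80 PEA controls / Repeats: singlicate, one well per test compound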
GPR7 antag: blocks human GPR7 receptor signaling | P48145 | GPR7-expressing cells, fluorescence antagonist assay | inhibition, % at 4.4 µM | actives 1.1% (n = 290,000); in the data active = inhibition above about 16%, passing the limit was not always enough;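 note: cells stimulated with the agonist NPW; 0% = agonist with vehicle and 100% = vehicle without agonist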
Target sequence (P48145 whole entry, looked up): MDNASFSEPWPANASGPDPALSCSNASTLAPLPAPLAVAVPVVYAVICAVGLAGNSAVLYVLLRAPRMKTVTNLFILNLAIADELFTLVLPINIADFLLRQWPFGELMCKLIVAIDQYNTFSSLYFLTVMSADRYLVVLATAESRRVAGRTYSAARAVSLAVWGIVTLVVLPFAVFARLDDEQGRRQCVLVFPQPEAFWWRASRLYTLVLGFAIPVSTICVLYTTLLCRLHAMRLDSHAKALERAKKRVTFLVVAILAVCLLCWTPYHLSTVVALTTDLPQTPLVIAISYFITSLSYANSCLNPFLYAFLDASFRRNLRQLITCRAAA
OX1R antag-2: human HCRTR1 antagonism. CHO/OX1R cells, Fluo-8 calcium fluorescence, orexin A. actives 0.43% (n = 330,000). AID 434989. inhibition, % at 5 µM;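 active = inhibition above its plate's threshold, mean inhibition of all tested compounds on the plate plus 3 SD, cut at about 37% in these data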;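 note: 0% = orexin A challenge wells and 100% = SB-334867-A antagonist wells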
GPR7 antag cf: human GPR7 antagonism, confirmation assay; shares compounds with GPR7 antag; inhibition, % at 4.4 µM; actives 52% (n = 2,400); GPR7-expressing cells, calcium fluorescence antagonist mode; AID 1952; in the data active = inhibition above about 24%;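 note: stimulated with the GPR7 agonist NPW; 0% = agonist plus vehicle and 100% = vehicle alone without agonist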
MCHR1 antag: antagonizes human MCHR1, a GPR7 antagonist counter-screen; inhibition, % at 4.4 µM; MCHR1-expressing cells, fluorescence antagonist assay; actives 62% (n = 2,400); AID 2148; shares compounds with GPR7 antag; in the data active = inhibition above about 22%;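 note: 0% = vehicle with agonist and 100% = vehicle without agonist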
Starred values were filed as active, the others as inactive. This is a sample that favours compounds with a hit; in the whole collection about 4.6% have one here.

Results for CC(=O)c1ccc(S(=O)(=O)N2CCNC(=O)C2)cc1 ?
OX1R antag-1: 7.8; TAAR1 agonist: 2.6; CHO parental Ca: -9.2; TAAR1 antag: -0.4; OX1R antag-2: -10.7

How did Cc1cc(Cl)ccc1NC(=S)NCCc1ccc(S(N)(=O)=O)cc1 do in these assays?
OX1R antag-1: 25.8; TAAR1 agonist: 8.2; CHO parental Ca: 8.3; TAAR1 antag: 4.2; OX1R antag-2: -12.5

What do the screens show for `CCOC(=O)C1CCN(c2ncnc3c2nnn3Cc2ccccc2Cl)CC1`?
OX1R antag-1: 26.3; TAAR1 agonist: 0.6; CHO parental Ca: -20.1; TAAR1 antag: -34.1; GPR7 antag: 21.6*; OX1R antag-2: -15.2; GPR7 antag cf: 26.5*; MCHR1 antag: 28.6*

Results for COc1cc(OC)cc(-c2c(-c3cccs3)c3cc(-c4ccc(OC)c(OC)c4)ccc3n2C)c1 ?
OX1R antag-1: -5.4; TAAR1 agonist: 6.4; CHO parental Ca: -14.3; TAAR1 antag: 7.0; OX1R antag-2: -61.4

Results for CNC[C@@H](CC1CCCCC1)NC[C@H](CC(C)C)NCCc1cccc(C(F)(F)F)c1 ?
OX1R antag-1: 14.8; TAAR1 agonist: 30.6; CHO parental Ca: 19.9; TAAR1 antag: 26.8; GPR7 antag: 56.3*; OX1R antag-2: 5.5; GPR7 antag cf: 72.5*; MCHR1 antag: 88.0*

Results for CNC(=O)c1[nH]cnc1C(=O)N[C@@H](C)C(=O)OCc1ccccc1 ?
OX1R antag-1: 30.4; TAAR1 agonist: 20.4; CHO parental Ca: -1.2; TAAR1 antag: 46.0; OX1R antag-2: -16.0

What do the screens show for `Cc1ccc(-c2ccc(C3C(C#N)=C(N)Oc4n[nH]c(C)c43)o2)cc1` (stereo not drawn)?
OX1R antag-1: 18.2; TAAR1 agonist: 17.9; CHO parental Ca: -5.5; TAAR1 antag: 16.2; GPR7 antag: 26.5*; OX1R antag-2: 8.2; GPR7 antag cf: 49.2*; MCHR1 antag: 71.8*

How did CCCCCCCCCCOC(=O)Cn1c(COc2ccc(Cl)cc2)[n+](C)c2ccccc21 do in these assays?
OX1R antag-1: 6.5; TAAR1 agonist: 47.1*; CHO parental Ca: 33.4*; TAAR1 antag: 31.6; GPR7 antag: 60.2*; OX1R antag-2: 21.3; GPR7 antag cf: 66.4*; MCHR1 antag: 70.5*

Results for CCN(CC)CCCNc1ccc(-c2nnc(-c3ccc(OCC(C)C)cc3)o2)cn1 ?
OX1R antag-1: 17.5; TAAR1 agonist: -0.7; CHO parental Ca: -4.5; TAAR1 antag: 7.6; GPR7 antag: 37.6*; OX1R antag-2: -1.8; GPR7 antag cf: 21.8; MCHR1 antag: 47.6*

What do the screens show for `Cc1ccc(CN(C(=O)c2c(F)cccc2F)C2CC(C)(C)NC(C)(C)C2)o1`?
OX1R antag-1: 12.0; TAAR1 agonist: 5.0; CHO parental Ca: -0.5; TAAR1 antag: 4.7; GPR7 antag: 25.0*; OX1R antag-2: -12.4; GPR7 antag cf: 8.7; MCHR1 antag: 2.9

What do the screens show for `N/C(=N\c1nc2c(c(=O)[nH]1)CCCC2)Nc1ccccc1`?
OX1R antag-1: 11.3; TAAR1 agonist: 9.2; CHO parental Ca: -3.6; TAAR1 antag: 14.4; GPR7 antag: 30.8*; OX1R antag-2: -7.2; GPR7 antag cf: 7.6; MCHR1 antag: 17.7

What do the screens show for `Cc1cc(=O)oc2c3c(cc(OCC(=O)NCCN4CCOCC4)c12)OC(C)(C)CC3`?
OX1R antag-1: 18.7; TAAR1 agonist: 0.8; CHO parental Ca: -10.0; TAAR1 antag: 1.1; GPR7 antag: 1.2; OX1R antag-2: -15.2

Results for Cc1cc2c(cc(C(=O)OCC(=O)NCc3ccco3)n2C)s1 ?
OX1R antag-1: 6.0; TAAR1 agonist: -0.1; CHO parental Ca: 2.5; TAAR1 antag: -28.1; GPR7 antag: 28.6*; OX1R antag-2: -6.8; GPR7 antag cf: 12.7; MCHR1 antag: 22.0*

How did CCCCn1c(N)c(N(CCOC)C(=O)CC2CCCCC2)c(=O)[nH]c1=O do in these assays?
TAAR1 agonist: 0.1; TAAR1 antag: -5.8

Results for CC(=O)NC(c1ccc(F)c(F)c1)c1nc(-c2ccc3c(c2)OCO3)cs1 (stereo not drawn) ?
TAAR1 agonist: 6.1; TAAR1 antag: -25.7

What do the screens show for `COc1ccc(OC)c(NC(=O)CCNS(=O)(=O)c2cccc3nsnc23)c1`?
OX1R antag-1: 45.7; TAAR1 agonist: 9.4; CHO parental Ca: -6.2; TAAR1 antag: -10.6; GPR7 antag: -5.4; OX1R antag-2: -24.9

Results for NC(=S)N=Nc1c(O)[nH]c2c(Br)cc(Br)cc12 ?
OX1R antag-1: 34.4; TAAR1 agonist: -0.3; CHO parental Ca: -13.4; TAAR1 antag: 3.7; GPR7 antag: 33.5*; OX1R antag-2: -23.9; GPR7 antag cf: 9.3; MCHR1 antag: 27.6*

Results for NC(=O)c1ccccc1NS(=O)(=O)c1cccs1 ?
OX1R antag-1: 12.8; TAAR1 agonist: 9.5; CHO parental Ca: -15.4; TAAR1 antag: -15.3; GPR7 antag: -1.4; OX1R antag-2: 12.4

How did COc1cccc(N=C2NC(=O)/C(=C/c3cc([N+](=O)[O-])ccc3O)S2)c1 do in these assays?
OX1R antag-1: -7.0; TAAR1 agonist: 7.3; CHO parental Ca: 11.7; TAAR1 antag: -6.4; GPR7 antag: -0.7; OX1R antag-2: 16.2

What do the screens show for `CC(=O)c1ccc(COC(=O)Cc2ccc([N+](=O)[O-])cc2)cc1`?
OX1R antag-1: 21.2; TAAR1 agonist: 2.3; CHO parental Ca: -3.2; TAAR1 antag: 26.1; GPR7 antag: 29.7*; OX1R antag-2: 2.2; GPR7 antag cf: 39.1*; MCHR1 antag: 52.4*

How did Cc1ccc(C2/C(=C(/O)c3ccc4c(c3)CC(C)O4)C(=O)C(=O)N2CCCn2ccnc2)cc1 (stereo not drawn) do in these assays?
OX1R antag-1: 6.1; TAAR1 agonist: 0.1; CHO parental Ca: -20.8; TAAR1 antag: -15.1; GPR7 antag: 1.2; OX1R antag-2: -12.3

How did O=C1c2cccc3c([N+](=O)[O-])ccc(c23)C(=O)N1c1ccc(Cl)cn1 do in these assays?
OX1R antag-1: 51.5*; TAAR1 agonist: 1.5; CHO parental Ca: 35.4*; TAAR1 antag: 70.8*; GPR7 antag: 32.6*; OX1R antag-2: 44.7; GPR7 antag cf: 100.5*; MCHR1 antag: 103.7*

How did CC(=O)N(c1ccccc1C)C1CCCC1 do in these assays?
OX1R antag-1: 16.9; TAAR1 agonist: 0.7; CHO parental Ca: -11.8; TAAR1 antag: -3.1; GPR7 antag: -19.0; OX1R antag-2: -14.5

How did COc1ccc(/C=N/NC(=O)c2c(C)nc3ccccn23)cc1[N+](=O)[O-] do in these assays?
OX1R antag-1: 15.0; TAAR1 agonist: 1.0; CHO parental Ca: -26.5; TAAR1 antag: 5.7; GPR7 antag: -0.6; OX1R antag-2: -18.4
